Series [1] in a line: Partition coefficient, logP of the compound. In kind it is physicochemical. Conditions: octanol/water.
The nature of series [2]: Inhibition of human type 2A secretory PLA2 using diheptanoyl thio-PC as substrate after 15 mins by ELISA. In short, it runs like this: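 Type IIA sPLA2 from a commercial kit was incubated with inhibitor and diheptanoyl thio-PC substrate for 15 min. DTNB was then added and the thiol released by hydrolysis was read at 415 nm. Control wells held no inhibitor. % inhibition = (A control − A test)/A control × 100, and IC50 was taken from the dose-response; ursolic acid served as positive control.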

The nature of series [3]: Antiproliferative activity against human DU145 cells after 48 hrs by MTT assay. It counts as functional, cell-based. Conditions: DU-145, 48 h. The gist of the method:
(§1)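 Cells were grown in RPMI with 10% FCS, penicillin and streptomycin at 37 °C in humidified CO2. They were exposed to a range of concentrations for 48 h, then given MTT for 2 h at 37 °C. Formazan was dissolved in DMSO and absorbance read at 570 nm (reference 620 nm). IC50 was derived from the readings, with doxorubicin as positive control.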

Series [4] concerns Rattus norvegicus. The series is described as follows: Antiinflammatory activity against carrageenan-induced paw edema in Wistar albino rat model at 10 mg/kg, po administered 1 hr prior to carrageenan-challenge measured at 4th hr by plethysmometer. In kind it is functional. The gist of the method: (§2)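 Rats were dosed orally 1 h before subplantar injection of 0.1 ml 1% λ-carrageenan in saline into the left hind paw, with saline in the right paw. Vehicle controls received saline 1 ml/kg p.o.; ursolic acid served as positive control. Paw volume was read by mercury plethysmometer before injection and at 1, 2, 3, 4 and 6 h. Results are % edema inhibition versus vehicle, mean ± SEM, n = 3-6, one-way ANOVA.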

Series [5] relates to Rattus norvegicus. The series is described as follows: Antiinflammatory activity against carrageenan-induced paw edema in Wistar albino rat model at 10 mg/kg, po administered 1 hr prior to carrageenan-challenge measured at 3rd hr by plethysmometer. It counts as functional. In short, it runs like this:
as §2

The subject of series [6] is MCF7. The series can be described thus: Antiproliferative activity against human MCF7 cells after 48 hrs by MTT assay. Conditions: MCF7, 48 h. In kind it is functional, cell-based. In short, it runs like this: as §1

For the molecule `Cc1ccc2[nH]cc(CNCc3cc(-c4ccc(F)c(C(F)(F)F)c4)no3)c2c1`, the log partition coefficient (logP) in series [1] was determined as 4.85. For the same molecule, the half-maximal inhibitory concentration (IC50) is 10.2 µM in series [2], 14.2 µM in series [3] and 10 µM in series [6]. Also, the inhibition in vivo at 10 mg/kg in series [4] came to 76.5%; in series [5] it was 75.7%.

As for `COc1ccc(-c2cc(CNCc3c[nH]c4ccccc34)on2)cc1`, in series [1], the logP was 3.5. In series [2], this molecule showed a 50% inhibitory concentration (IC50) of 18.2 µM.

For the molecule `Cc1ccc(-c2cc(CNCc3c[nH]c4ccccc34)on2)cc1`, the logP in series [1] came out at 3.89. Also, inhibition in series [2] was half-maximal at 22.7 µM (IC50).

For `Fc1ccc(-c2cc(CNCc3c[nH]c4ccccc34)on2)cc1C(F)(F)F`, the logP in series [1] turned out to be 4.43. Moreover, inhibition in series [2] was half-maximal at 21.5 µM (IC50).

Molecule `Cc1ccc(-c2cc(CNCc3c[nH]c4ccc(Br)cc34)on2)cc1` registered a log partition coefficient (logP) in series [1] of 4.67. In series [2], this molecule displayed an IC50 of 27.3 µM.

In series [1], `COc1ccc(-c2cc(CNCc3c[nH]c4ccc(Br)cc34)on2)cc1` came in with a logP of 4.28. In series [2], the IC50 turned out to be 32.6 µM.

`Brc1ccc2[nH]cc(CNCc3cc(-c4ccccc4)no3)c2c1` gave a log partition coefficient (logP) in series [1] of 4.23. In addition, the IC50 in series [2] turned out to be 32.5 µM.

On to `Fc1ccc(-c2cc(CNCc3c[nH]c4ccc(Br)cc34)on2)cc1C(F)(F)F`, for which the lipophilicity (logP) in series [1] amounted to 5.21. Moreover, the IC50 in series [2] worked out at 17.2 µM.

Molecule `c1ccc(-c2cc(CNCc3c[nH]c4ccccc34)on2)cc1` registered a logP in series [1] of 3.44. For the same molecule, in series [2], the midpoint of inhibition, the IC50, lay at 30.6 µM.

`O=[N+]([O-])c1ccc(-c2cc(CNCc3c[nH]c4ccccc34)on2)cc1` displayed a lipophilicity (logP) in series [1] of 3.4. In series [2], the IC50 came out at 25.6 µM.

In series [1], `Cc1ccc(-c2cc(CNCc3c[nH]c4ccc(C)cc34)on2)cc1` yielded a logP of 4.33. The same molecule showed a half-maximal inhibitory concentration (IC50) in series [2] of 21.6 µM.

In series [1], `COc1ccc(-c2cc(CNCc3c[nH]c4ccc(C)cc34)on2)cc1` returned a logP of 3.92. This molecule registered an IC50 in series [2] of 24.6 µM.

In turn, `O=[N+]([O-])c1ccc(-c2cc(CNCc3c[nH]c4ccc(Br)cc34)on2)cc1` showed a logP in series [1] of 4.19. The molecule also registered an IC50 in series [2] of 22.4 µM.

In turn, `Cc1ccc2[nH]cc(CNCc3cc(-c4ccccc4)no3)c2c1` came in with a lipophilicity (logP) in series [1] of 3.87. In addition, the IC50 in series [2] amounted to 27.9 µM.

In series [1], `Cc1ccc2[nH]cc(CNCc3cc(-c4ccc([N+](=O)[O-])cc4)no3)c2c1` came in with a lipophilicity (logP) of 3.83. Further, the IC50 in series [2] worked out at 19.4 µM.

In turn, `COc1cccc2c1C(=O)c1c(O)c3c(c(O)c1C2=O)C[C@@](O)(C(=O)CO)C[C@@H]3O[C@H]1C[C@H](N)[C@H](O)[C@H](C)O1` [DOXORUBICIN] registered an IC50 in series [3] of 4.75 µM.

The molecule `C[C@H]1[C@H](C)CC[C@]2(C(=O)O)CC[C@]3(C)C(=CC[C@@H]4[C@@]5(C)CC[C@H](O)C(C)(C)[C@@H]5CC[C@]43C)[C@H]12` [URSOLIC ACID] registered an IC50 in series [2] of 12.6 µM. Besides, the inhibition in vivo at 10 mg/kg is 75.2% in series [4] and 73% in series [5].
